According to the array DNA melting data of Ke et al. (doi:10.1101/2024.01.08.574731):

Experiments:
[1] = melting temperature; fluorescence melt of hairpins on a sequencing array, two-state fit, raised by 9.35 °C to match UV melts; conditions: sodium 0.088 M
Procedure, shortened: (§1)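 With Cy3 and quencher oligos annealed, library hairpins on a sequenced MiSeq flow cell were imaged for Cy3 fluorescence in 50 mM Na-HEPES pH 8.0, 25 mM NaCl, in 2.5 °C steps up to 60 °C. Melting temperature and folding enthalpy were derived from bootstrapped two-state fits of signals normalised to pre-quench Cy3 and to control constructs. Four replicates were combined by inverse variance, with fitted temperatures raised by 9.35 °C to match UV melts.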

[2] = folding enthalpy; higher = less favourable; fluorescence melt of hairpins on a sequencing array, two-state fit; conditions: sodium 0.088 M
Procedure, shortened: as §1

Sequence	Tm [1] [°C]	folding enthalpy [2] [kcal/mol]
GAGCTAGGAAACTAACTC (((.(((....))).)))	30.4	-19.9
GAGCTAGGAAACTAGCCC (.(((((....))))).)	40.4	-12.9
GAGCTAGGAAACTAGTTC ((.((((....)))).))	37.2	-26.8
GAGCTCCGAAAGGATCTC (((.(((....))).)))	46.4	-25
GAGCTGCGAAAGCACTC (((.(((....))))))	46.2	-20.4
GAGCTGGGAAACCGGCTC ((((.((....)).))))	59.2	-38.5
GAGGAACGAAAGTTACTC (((.(((....))).)))	54.5	-39.3
GAGGAACGAAAGTTGCTC (((.(((....))).)))	53.9	-47.7
GAGGAAGAAATTCCTC ((((((....))))))	47.7	-25
GAGGAAGGAAACCTCCTC (((((.(....).)))))	36.6	-25.9
GAGGACGAAAGTCCCCTC ((((((....)))..)))	42.7	-10.3
GAGGACGAAAGTCCCTC ((((((....))).)))	51.2	-11.3
GAGGACGAAAGTCGACTC ((((((....)))..)))	40.6	-14.9
GAGGACGAAAGTCGCTC ((((((....))).)))	46	-17.8
GAGGACGAAAGTCTACTC ((((((....)))..)))	36.8	-12
GAGGACGAAAGTCTCCTC ((((((....)))..)))	36.3	-14.9
GAGGAGACGAAAGTCCTC (((..(((....))))))	40.8	-15.5
GAGGAGCGAAAGCTACTC (((.(((....))).)))	64.8	-31.4
GAGGAGGCGAAAGCCCTC (((..(((....))))))	44.1	-14.1
GAGGATGGAAACATCCCC (.(((((....))))).)	42.8	-11.5
GAGGCACGAAAGTGTCTC (((.(((....))).)))	64.5	-29
GAGGCCGAAAGGCCACTC ((((((....)))..)))	60.4	-10.2
GAGGCCGAAAGGCGACTC ((((((....)))..)))	44.7	-12.7

Sequence	Tm [1] [°C]	folding enthalpy [2] [kcal/mol]
GAGGGACGAAAGTCACTC (((.(((....))).)))	65.6	-31.2
GAGGGAGGAAACCCCCTC (((((.(....).)))))	46.3	-28.5
GAGGGCGAAAGCCAACTC ((((((....)))..)))	41.7	-13
GAGGGCGAAAGCCGACTC ((((((....)))..)))	44.6	-13
GAGGGCGAAAGCCGCTC ((((((....))).)))	54.5	-13
GAGGGGCGAAAGCCTCTC (((.(((....))).)))	58	-23.3
GAGGGGGCGAAAGCCCTC (((..(((....))))))	40.6	-7.85
GAGGGTGCGAAAGCACTC (((..(((....))))))	41.1	-8.61
GAGGTAGCGAAAGCTCTC (((..(((....))))))	38	-13.6
GAGGTAGGAAACTACTTC ((.((((....)))).))	32.5	-30.1
GAGGTCACGAAAGTGCTC (((..(((....))))))	30.7	-13.4
GAGGTCGGAAACGGCCTC ((((.((....)).))))	62.3	-41.8
GAGGTGCGAAAGCATCTC (((.(((....))).)))	59.3	-34
GAGGTGGAAACACCTC ((((((....))))))	63.4	-33.3
GAGGTGGGAAACCGCTTC ((.(.((....)).).))	50	-19.1
GAGGTTGGAAACAACCCC (.(((((....))))).)	40.5	-13.2
GAGGTTGGAAACGACTTC ((.((.(....).)).))	35.2	-24.9
GAGTAACGAAAGTTGCTC (((.(((....))).)))	53.2	-52
GAGTAAGCGAAAGCTCTC (((..(((....))))))	35.7	-13.4
GAGTACCGAAAGGTGCTC (((.(((....))).)))	60.6	-36.6
GAGTACCGAAAGGTTCTC (((.(((....))).)))	47.9	-30.7
GAGTACGAAAGTACGCTC ((((((....)))..)))	53.9	-16.3
GAGTACGAAAGTAGGCTC ((((((....)))..)))	36.1	-19.6

Sequence	Tm [1] [°C]	folding enthalpy [2] [kcal/mol]
GAGTAGGGAAACCCACTC ((((.((....)).))))	39.6	-32
GAGTATGGAAACACACTC ((((.((....)).))))	31.7	-24.9
GAGTATGGAAACATATTC ((.((((....)))).))	30.8	-21.2
GAGTCACCGAAAGGTCTC (((..(((....))))))	28.1	-12.6
GAGTCACGAAAGTGCTC (((.(((....))))))	48.6	-23.8
GAGTCAGGAAACTAACTC ((((.((....)).))))	25.4	-12.4
GAGTCCCCGAAAGGGCTC (((..(((....))))))	44.4	-19.2
GAGTCCGAAAGGATCTC ((((((....))).)))	50	-31
GAGTCCGGAAACGAACTC ((((.((....)).))))	41.7	-34.6
GAGTCGGAAACGACTC ((((((....))))))	65.9	-37.5
GAGTCTACGAAAGTACTC (((..(((....))))))	27.2	-15
GAGTCTGGAAACAGACCC (.(((((....))))).)	38	-14.2
GAGTCTGGAAACAGACTC (((((((....)))))))	65.3	-39.9
GAGTGACGAAAGTCGCTC (((.(((....))).)))	64.8	-38.9
GAGTGAGGAAACTCACCC (.(((((....))))).)	39.4	-13.9
GAGTGAGGAAACTCGCTC (((.(((....))).)))	50.6	-49.6
GAGTGAGGAAACTCGTTC ((..(((....)))..))	27.6	-11.8
GAGTGCACGAAAGTGCTC (((..(((....))))))	37.4	-7.52
GAGTGCCGAAAGGCCCTC (((.(((....))).)))	51.3	-18.3
GAGTGCCGAAAGGCTCTC (((.(((....))).)))	56.4	-25.6
GAGTGCGAAAGCAATCTC ((((((....)))..)))	53.7	-21.4
GAGTGCGAAAGCACACTC ((((((....)))..)))	58.6	-12.6
GAGTGCGAAAGCACCCTC ((((((....)))..)))	45.1	-10.4

Sequence	Tm [1] [°C]	folding enthalpy [2] [kcal/mol]
GAGTGCGAAAGCAGACTC ((((((....)))..)))	44.4	-18.2
GAGTGCGAAAGCAGCCTC ((((((....)))..)))	34.5	-13.2
GAGTGCGAAAGCATCCTC ((((((....)))..)))	33	-10.2
GAGTGCGAAAGCATTCTC ((((((....)))..)))	52.3	-21.5
GAGTGCGCGAAAGCGCTC (((..(((....))))))	32	-5.97
GAGTGCGGAAACACACTC (((((.(....).)))))	47.5	-28.4
GAGTGGGGAAACCTACTC ((((.((....)).))))	46.4	-30.6
GAGTGTGGAAACACACCC (.(((((....))))).)	40.8	-11.7
GAGTGTGGAAACACACTC (((((((....)))))))	66	-36.1
GAGTGTGGAAACACGTTC ((..(((....)))..))	42.9	-12.2
GAGTGTGGAAACATGCTC (((..((....))..)))	38.7	-31.2
GAGTGTGGAAACGTACTC ((((..(....)..))))	35.5	-22.9
GAGTTAGAAATAACTC ((((((....))))))	43.2	-31.5
GAGTTAGGAAACTAACTC (((((((....)))))))	54.8	-36.3
GAGTTCACGAAAGTGCTC (((..(((....))))))	28.1	-10.9
GAGTTCCGAAAGGACTC (((.(((....))))))	49.2	-22.1
GAGTTGCGAAAGCAGCTC (((.(((....))).)))	62.1	-32.4
GAGTTGGCGAAAGCCCTC (((..(((....))))))	28.7	-11.1
GAGTTTACGAAAGTACTC (((..(((....))))))	30	-12.6
GATAAAACGAAAGTTATC (((..(((....))))))	22.7	-9.65
GATAAACGAAAGTTAATC (((.(((....))).)))	34.4	-16
GATAACACGAAAGTGATC (((..(((....))))))	24.9	-10.1
